The source made the active and inactive calls. The calls are words filed in the database; no cut-off is given here.
Experiments:
Human respirovirus 3 = assay: Antiviral activity against Human parainfluenza virus 3 infected in African green monkey Vero cells assessed as reduction in viral cytopathic effect; assay type: functional, organism-based
How it was run: (§1)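 Confluent cell monolayers were infected with 100 CCID50 of virus (1 CCID50 is the dose infecting 50% of cultures) with test compound at varying concentrations (100, 20, … μM). CPE was scored once it was complete in untreated infected controls.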

[1] = tested on: Respiratory syncytial virus; assay: Antiviral activity against Respiratory syncytial virus infected in human HeLa cells assessed as reduction in viral cytopathic effect; assay type: functional, organism-based; how it was run: as §1
[2] = tested on: Human immunodeficiency virus 1; assay: Antiviral activity against Human immunodeficiency virus 1 LAV1 infected in primary human PBM cells after 6 days by reverse transcriptase activity-based assay; assay type: functional, organism-based
[3] = tested on: Vesicular stomatitis virus; assay: Antiviral activity against Vesicular stomatitis virus infected in human HeLa cells assessed as reduction in viral cytopathic effect; assay type: functional, organism-based; how it was run: as §1
Human alphaherpesvirus 3 [4] = assay: Antiviral activity against Varicella zoster virus Oka infected in HEL cells assessed as reduction in viral plaque formation; assay type: functional, organism-based; details: Human alphaherpesvirus 3, strain Oka vaccine
How it was run: (§2)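 Confluent cultures were inoculated with 20 PFU of virus with compound at varying concentrations (100, 20, … μM). Plaques were counted once plaque formation was complete in untreated infected controls.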

Influenza B virus = assay: Antiviral activity against Influenza B virus infected in MDCK cells assessed as reduction in viral cytopathic effect; assay type: functional, organism-based
How it was run: (§3)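 Nearly confluent MDCK cultures were infected with 100 CCID50 of virus with compound at varying concentrations (100, 20, … μM). CPE was scored when complete in untreated infected controls.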

Human alphaherpesvirus 1 [5] = assay: Antiviral activity against thymidine kinase deficient acyclovir-resistant Human simplex virus 1 KOS infected in HEL cells assessed as reduction in viral cytopathic effect; assay type: functional, organism-based; details: Human alphaherpesvirus 1, KOS; how it was run: as §1
Sindbis virus = assay: Antiviral activity against Sindbis virus infected in African green monkey Vero cells assessed as reduction in viral cytopathic effect; assay type: functional, organism-based; how it was run: as §1
Human coronavirus 229E = assay: Antiviral activity against Human coronavirus 229E infected in HEL cells assessed as reduction in viral cytopathic effect; assay type: functional, organism-based; how it was run: as §1
Influenza A virus H3N2 = assay: Antiviral activity against Influenza A virus H3N2 infected in MDCK cells assessed as reduction in viral cytopathic effect; assay type: functional, organism-based; how it was run: as §3
[6] = Cytotoxicity against HEL cells assessed as alteration of cell morphology by microscopic method; assay type: cell-based; details: human
How it was run: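 MCC is the lowest compound concentration giving a microscopically visible alteration of cell morphology.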

Coxsackievirus B4 [7] = assay: Antiviral activity against Coxsackievirus B4 infected in African green monkey Vero cells assessed as reduction in viral cytopathic effect; assay type: functional, organism-based; how it was run: as §1
Vaccinia virus = assay: Antiviral activity against Vaccinia virus infected in HEL cells assessed as reduction in viral cytopathic effect; assay type: functional, organism-based; details: Orthopoxvirus vaccinia; how it was run: as §1
Human betaherpesvirus 5 [8] = assay: Antiviral activity against Human cytomegalovirus Davis infected in HEL cells assessed as reduction in viral cytopathic effect; assay type: functional, organism-based; details: Human betaherpesvirus 5, Davis; how it was run: as §1
Human betaherpesvirus 5 [9] = assay: Antiviral activity against Human cytomegalovirus AD169 infected in HEL cells assessed as reduction in viral cytopathic effect; assay type: functional, organism-based; details: Human betaherpesvirus 5, AD169, HEL; how it was run: as §1
Human alphaherpesvirus 3 [10] = assay: Antiviral activity against thymidine kinase deficient Varicella zoster virus 07/1 infected in HEL cells assessed as reduction in viral plaque formation; assay type: functional, organism-based; details: Human alphaherpesvirus 3, 07/1, HEL; how it was run: as §2
Human alphaherpesvirus 2 = assay: Antiviral activity against Human simplex virus 2 G infected in HEL cells assessed as reduction in viral cytopathic effect; assay type: functional, organism-based; details: Human alphaherpesvirus 2, strain G; how it was run: as §1
Human alphaherpesvirus 1 [11] = assay: Antiviral activity against Human simplex virus 1 KOS infected in HEL cells assessed as reduction in viral cytopathic effect; assay type: functional, organism-based; details: Human alphaherpesvirus 1, KOS; how it was run: as §1
Coxsackievirus B4 [12] = assay: Antiviral activity against Human coxsackievirus B4 infected in human HeLa cells assessed as reduction in viral cytopathic effect; assay type: functional, organism-based; how it was run: as §1
Influenza A virus = assay: Antiviral activity against Influenza A virus (H1N1) infected in MDCK cells assessed as reduction in viral cytopathic effect; assay type: functional, organism-based; how it was run: as §3
[13] = tested on: Mammalian orthoreovirus 1; assay: Antiviral activity against Reovirus-1 infected in African green monkey Vero cells assessed as reduction in viral cytopathic effect; assay type: functional, organism-based; how it was run: as §1
HEL = assay: Cytostatic activity against HEL cells after 3 days by Coulter counting method; assay type: cell-based; details: human, 72 h
How it was run: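 HEL cells were seeded at 5 × 10^3 cells/well and grown for 24 h, then given medium with graded compound concentrations. After 3 days at 37 °C, cells were counted with a Coulter counter.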

[14] = Selectivity index, ratio of CC50 for HEL cells to EC50 for Varicella zoster virus Oka infected in HEL cells; assay type: toxicity, cell-based; details: human, read-out: Ratio CC50/EC50
How it was run: (§4)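 SI is CC50 divided by EC50. CC50 comes from the 3-day HEL Coulter-counter growth assay. EC50 comes from the VZV plaque-reduction assay (20 PFU inoculum).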

[15] = Selectivity index, ratio of CC50 for HEL cells to EC50 for thymidine kinase deficient Varicella zoster virus 07/1 infected in HEL cells; assay type: toxicity, cell-based; details: human, read-out: Ratio CC50/EC50; how it was run: as §4

| Compound | Activity (Human respirovirus 3) | Activity [1] | Activity [2] | Activity [3] | EC50 (Human alphaherpesvirus 3 [4]) | Activity (Influenza B virus) | EC50 (Human alphaherpesvirus 1 [5]) | Activity (Sindbis virus) | Activity (Influenza A virus H3N2) | MCC [6] | Activity (Coxsackievirus B4 [7]) | EC50 (Vaccinia virus) | EC50 (Human betaherpesvirus 5 [8]) | EC50 (Human betaherpesvirus 5 [9]) | EC50 (Human alphaherpesvirus 3 [10]) | EC50 (Human alphaherpesvirus 2) | EC50 (Human alphaherpesvirus 1 [11]) | Activity (Coxsackievirus B4 [12]) | Activity (Influenza A virus) | CC50 (HEL) | also measured |
| --- | --- | --- | --- | --- | --- | --- | --- | --- | --- | --- | --- | --- | --- | --- | --- | --- | --- | --- | --- | --- | --- |
| C[C@H](NP(=O)(C/C=C/Cn1cc(Cl)c(=O)[nH]c1=O)Oc1ccccc1)C(=O)OCc1ccccc1 (some centres undefined) | inactive | inactive | inactive | inactive | 44.7 µM | inactive | 24 µM | inactive | inactive | ≥ 100 µM | inactive | > 100 µM | > 20 µM | > 20 µM | 20 µM | 40 µM | 43 µM | inactive | inactive | – | EC50 (Human coronavirus 229E): 8.9 µM; Activity [13]: inactive |
| Nc1ccn(C[C@@H](CO)OCP(=O)(O)O)c(=O)n1 [CIDOFOVIR] | – | – | – | – | – | – | 4.6 µM | – | – | > 300 µM | – | 21.3 µM | – | – | – | 4.1 µM | 6.5 µM | – | – | > 300 µM | – |
| COC(=O)[C@H](C)NP(=O)(C/C=C/Cn1cc(C)c(=O)[nH]c1=O)Oc1ccccc1 (some centres undefined) | inactive | inactive | inactive | inactive | 8.13 µM | inactive | 23.5 µM | inactive | inactive | > 100 µM | inactive | > 100 µM | ≥ 70 µM | ≥ 72 µM | 1.82 µM | 31 µM | 59 µM | inactive | inactive | > 100 µM | EC50 (Human coronavirus 229E): > 100 µM; selectivity ratio [14]: > 12; selectivity ratio [15]: > 55; Activity [13]: inactive |
| CCCCCCCCCCCCCCCOCCCOP(=O)(O)C/C=C/Cn1cc(C)c(=O)[nH]c1=O | inactive | inactive | inactive | inactive | 19.4 µM | inactive | > 37 µM | inactive | inactive | 184 µM | inactive | > 37 µM | 13.5 µM | > 39 µM | 20.5 µM | > 37 µM | > 37 µM | inactive | inactive | 76 µM | Activity [13]: inactive |
| Nc1nc2c(ncn2COCCO)c(=O)[nH]1 [ACYCLOVIR] | – | – | – | – | – | – | 94 µM | – | – | > 440 µM | – | > 250 µM | – | – | – | 0.7 µM | 1.2 µM | – | – | > 440 µM | – |
| CCCCCCCCCCCCCCCOCCCOP(=O)(C/C=C/Cn1cc(C)c(=O)[nH]c1=O)OCOC(=O)OC(C)C (centres undefined) | inactive | inactive | inactive | inactive | > 6 µM | inactive | > 152 µM | inactive | inactive | 30 µM | inactive | – | > 6 µM | > 6 µM | > 6 µM | > 152 µM | > 152 µM | inactive | inactive | 14.7 µM | Activity [13]: inactive |
| Cc1cn(C/C=C/C[P@@](=O)(N[C@@H](C)C(=O)OCc2ccccc2)Oc2ccccc2)c(=O)[nH]c1=O | inactive | inactive | inactive | inactive | 0.59 µM | inactive | 4.1 µM | inactive | inactive | > 100 µM | inactive | – | 52.5 µM | 34.2 µM | 0.39 µM | 2.9 µM | 11.5 µM | inactive | inactive | 55 µM | EC50 (Human coronavirus 229E): 60 µM; selectivity ratio [14]: 93; selectivity ratio [15]: 141; Activity [13]: inactive |
| Cc1cn(C/C=C/CP(=O)(OCOC(=O)C(C)(C)C)OCOC(=O)C(C)(C)C)c(=O)[nH]c1=O | inactive | inactive | inactive | inactive | 1.91 µM | inactive | – | inactive | inactive | ≥ 100 µM | inactive | 30.7 µM | > 41 µM | > 41 µM | 0.43 µM | 6.5 µM | – | inactive | inactive | 36.4 µM | selectivity ratio [14]: 19; selectivity ratio [15]: 85; Activity [13]: inactive |
| Nc1nc(O)c2ncn(COC(CO)CO)c2n1 [GANCICLOVIR] | – | – | – | – | – | – | – | – | – | ≥ 350 µM | – | – | 4.05 µM | 5.63 µM | – | – | – | – | – | > 350 µM | – |
| O=c1[nH]c(=O)n([C@H]2C[C@H](O)[C@@H](CO)O2)cc1/C=C/Br [BRIVUDINE] | – | – | – | – | – | – | 420 µM | – | – | > 300 µM | – | 10.8 µM | – | – | ≥ 93.8 µM | 169 µM | 0.081 µM | – | – | > 300 µM | selectivity ratio [14]: > 21400; selectivity ratio [15]: > 3 |
| Cc1cn(C/C=C/CP(=O)(OCOC(=O)C(C)C)OCOC(=O)C(C)C)c(=O)[nH]c1=O | inactive | inactive | inactive | inactive | 1.26 µM | inactive | 2.8 µM | inactive | inactive | > 200 µM | inactive | > 200 µM | 83 µM | 102 µM | 0.45 µM | 6.1 µM | 4.2 µM | inactive | inactive | 36 µM | selectivity ratio [14]: 29; selectivity ratio [15]: 80; Activity [13]: inactive |
| C[C@H](NP(=O)(C/C=C/Cn1cc(F)c(=O)[nH]c1=O)Oc1ccccc1)C(=O)OCc1ccccc1 (some centres undefined) | inactive | inactive | inactive | inactive | > 100 µM | inactive | 79 µM | inactive | inactive | ≥ 100 µM | inactive | > 100 µM | > 20 µM | > 20 µM | > 100 µM | > 100 µM | > 100 µM | inactive | inactive | – | EC50 (Human coronavirus 229E): 45 µM; Activity [13]: inactive |

From ChEMBL document CHEMBL4196014, “Highly convergent synthesis and antiviral activity of (E)-but-2-enyl nucleoside phosphonoamidates” (Eur J Med Chem, 2018)
